Screens from PubChem.
MT stabilizer: microtubule stabilizers in HeLa cells; HeLa tubulin immunostaining HCS, 24 h; share of cells brighter than vehicle mean+2SD; AID 2205; 0.83% of 200,000 active; % tubulin-high responders, % at 10 µM;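 active means plate Z-score above 3 for both tubulin-high and condensed-nucleus cell shares, with cell loss under 80%, at 10 µM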;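 further: anti alpha tubulin signal scored within the nucleus-defined area of each cell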
APP 5UTR inh: APP translation inhibition | SH-SY5Y APP 5'UTR-luciferase reporter, luminescence | inhibition, % at 2 µM | 0.82% of 190,000 active | AID 1285;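 active means inhibition above a set limit, derived from the sample mean plus 3 SD, cut at about 45% in these data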
BaF3 tox: reduces parental Ba/F3 cell viability, JAK2V617F counter-screen; inhibition, % at 5.6 µM; CellTiter-Glo ATP luminescence; 1.1% of 220,000 active; AID 1486;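 active means inhibition above a per-campaign cutoff, the mean inhibition of all tested compounds plus 3 SD, cut at about 27% in these data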
b-catenin transl: alters nuclear translocation of beta-catenin in HeLa cells; AID 1665; immunofluorescence imaging; nuclear translocation activity, % at 5 µM; 0.3% of 190,000 active;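 active means nuclear translocation activity above 50% at 5 µM, with a well cell count of 50 or more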;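 further: per-cell ratio of nuclear to cytoplasmic median beta-catenin stain intensity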
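Read-out: Nuclear/cytoplasmic beta-catenin signal ratio, % activation | Assay system: Human HeLa cell line | Times: 24 h compound exposure at 37°C, 5% CO2 | Signal: Fluorescence imaging of beta-catenin antibody stain plus DAPI | Dosing: 5 µM primary, 0.02–20 µM confirmation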
Ba/F3 V617F tox: loss of viability in JAK2V617F-driven Ba/F3 cells; Ba/F3 EpoR-JAK2V617F viability, ATP luminescence; inhibition, % at 5.6 µM; 1.1% of 220,000 active; AID 1446;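 active means inhibition above the campaign mean plus 3 SD over all tested compounds, cut at about 24% in these data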;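 further: cytokine-independent growth of Ba/F3 cells driven by EpoR plus mutant JAK2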
IEC-6 tox: kills IEC-6 intestinal cells in KLF5 counter-screen; AID 1825; IEC-6 cytotoxicity, luminescence viability; 0.78% of 290,000 active; inhibition, % at 5 µM; in the data active means inhibition above about 22%
Large screens that a line does not name were inactive. An excerpt weighted towards active compounds, which were near 2.2% of everything screened.

CCOC(=O)c1ccccc1-c1csc(N)n1	BaF3 tox 53
CCOC(=O)c1ccc(NC2=CC(=O)CC(c3ccco3)C2)cc1 (centres undefined)	none
Cc1ccc(-n2c(CCC(=O)O)ccc2-c2cccs2)cc1C	BaF3 tox 55
N#CC1=C(N)Oc2c(ccc3cccnc23)C1c1cccnc1 (centres undefined)	MT stabilizer 21.7, b-catenin transl 56.3
Cc1nc2c3cc(F)ccc3n(Cc3ccccc3)c2s1	MT stabilizer 28
CC1CCCC(C)N1C(=O)c1cc(-c2ccc3c(c2)OCO3)on1 (centres undefined)	none (no result: MT stabilizer, APP 5UTR inh, BaF3 tox, b-catenin transl, Ba/F3 V617F tox)
Cc1nc(CS(=O)(=O)c2ccccn2)sc1C(=O)NNC(=O)c1ccc(Cl)cc1	none (no result: MT stabilizer, APP 5UTR inh)
CCOC(=O)c1[nH]c(C)c(C(=O)OCC)c1C	none (no result: b-catenin transl)
CCCCn1c(CN(C)Cc2ccccc2)nc2c1c(=O)n(C)c(=O)n2C	BaF3 tox 28.8
CC(C)(O)C#Cc1ccc([C@@H]2C[C@H]3CN(c4ccccc4)C(=O)[C@]34CCCN24)s1	APP 5UTR inh 81.6
COc1ccc(C(=O)NC2CCc3ccccc32)cc1OC1CCN(C(C)C)CC1 (centres undefined)	none (no result: MT stabilizer, APP 5UTR inh, BaF3 tox, b-catenin transl, Ba/F3 V617F tox)
Brc1cccc(-c2nnc3n2CCCCC3)c1	BaF3 tox 96.4
CN(C)c1ccc(C(=O)/C=C/c2ccccc2)cc1	none
Cn1cc(Cl)c(C(=O)OCC(=O)c2ccccc2)n1	none (no result: MT stabilizer, APP 5UTR inh, BaF3 tox, b-catenin transl, Ba/F3 V617F tox)
Cn1cc(C(=O)N/N=C/C(Br)=C/c2ccccc2)ccc1=O	APP 5UTR inh 84.7
CC(=O)Oc1c(-c2ccc(Br)o2)oc2ccccc2c1=O	none (no result: MT stabilizer, APP 5UTR inh, BaF3 tox, b-catenin transl, Ba/F3 V617F tox)
CCCCCn1ccc(=N)cc1	BaF3 tox 62.2, Ba/F3 V617F tox 67.4
CCCN1C(=O)c2ccccc2NC1c1ccc(O)c(OCC)c1 (centres undefined)	none (no result: MT stabilizer, APP 5UTR inh, BaF3 tox, b-catenin transl, Ba/F3 V617F tox)
CCn1cc(C(=O)N2CCN(c3ccc(F)cc3)CC2)c2cc(OC)c(OC)cc2c1=O	APP 5UTR inh 47.7
CCOC(=O)c1sc(N)c(C(=O)OC)c1C	BaF3 tox 90.4
O=C(Nc1nc2ccc([N+](=O)[O-])cc2s1)c1ccco1	none
O=C(N/N=C/c1ccc(Br)cc1)c1ccccc1-n1cccc1	MT stabilizer 47
CCc1ccccc1NC(=S)Nn1cnnc1	none (no result: MT stabilizer, APP 5UTR inh, BaF3 tox, b-catenin transl, Ba/F3 V617F tox)
CCn1c(=O)cc(SCC(=O)NCc2ccco2)c2ccccc21	MT stabilizer 46, b-catenin transl 55
CCOc1ccc(S(=O)(=O)N2CCOCC2)cc1[N+](=O)[O-]	none
c1ccc(Cc2cc[n+](Cc3ccccn3)cc2)cc1	BaF3 tox 64.8, Ba/F3 V617F tox 57.1 (no result: MT stabilizer, APP 5UTR inh)
Cc1ccc(-c2cc(C(=O)N/N=C/C(Br)=C/c3ccccc3)n[nH]2)o1	MT stabilizer 12.2
COc1cc2c(cc1OC)CN(CC(=O)Nc1ccc(F)cc1)C(C(=O)O)C2 (centres undefined)	none (no result: MT stabilizer, APP 5UTR inh, BaF3 tox, b-catenin transl, Ba/F3 V617F tox)
Cc1cccc(/C=C/c2nc3ccccc3c(=O)[nH]2)c1	MT stabilizer 26
CCCCn1c(CN2CCN(c3ccccc3)CC2)nc2c1c(=O)n(C)c(=O)n2C	BaF3 tox 28.5
Cc1ccccc1NCC(=O)N/N=C/C(Br)=C/c1ccccc1	MT stabilizer 26.3
S=C(Nc1ccc(Oc2ccccc2)cc1)Nc1cccnc1	none (no result: MT stabilizer, APP 5UTR inh, BaF3 tox, b-catenin transl, Ba/F3 V617F tox)
O=C(COc1ccc(Cl)cc1)NCCS(=O)(=O)N1CCN(c2ccccc2F)CC1	none (no result: MT stabilizer, APP 5UTR inh, BaF3 tox, b-catenin transl, Ba/F3 V617F tox)
Cc1ccc2cc(C3C(C#N)=C(N)Oc4c3ccc3cccnc43)c(=O)[nH]c2c1 (centres undefined)	none
CCOC(=O)c1c(C)[nH]c(-c2csc(C)n2)c1C	none
CN1CCN(c2ccc(S(=O)(=O)N3CCCCC3)cc2NC(=O)Cc2ccc(Cl)cc2)CC1	BaF3 tox 38.0, Ba/F3 V617F tox 52.1
